Converted amounts (≈) assume the structure as drawn. Values belong to the compound of their own block, whether it stands above or below them. The source made the active and inactive calls. The rule behind the calls is not given here.
Key:
[1] = Metabolic stability in human microsomes assessed as half life; format: ADME, Microsome
[2] = Solubility of compound in water; format: physicochemical
NaV1.1 = NaV1.1 (Homo sapiens, UniProt P35498); test: Inhibition of NaV1.1 (unknown origin) expressed in cells assessed as inhibition of peak INa current at 10 uM at 25 Hz frequency by whole-cell patch clamp method relative to control; format: cell-based; conditions: cells expressing NaV1.1
Method in brief: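 Whole-cell manual patch clamp on non-cardiac NaV1.x channels, run at room temperature. Series resistance was compensated 90% so the command potential was reached within microseconds.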

[3] = Inhibition of late sodium current channel (unknown origin) at 25 Hz frequency by whole cell patch clamp technique; conditions: Homo sapiens
Oryctolagus cuniculus [4] = organism: Oryctolagus cuniculus; test: Cardioprotective activity in New Zealand White rabbit heart assessed as reversal of ATX-II induced late sodium current prolongation in change in duration of monophasic action potential at 90 percent repolarization at 1 uM by electrocardiographic analysis relative to control; format: functional
[5] = Metabolic stability in rat microsomes assessed as half life; format: ADME, Microsome
[6] = Metabolic stability in dog microsomes assessed as half life; format: ADME, Canis lupus familiaris, Microsome
Homo sapiens [7] = organism: Homo sapiens; test: Inhibition of late sodium current channel (unknown origin) at 1 uM at 25 Hz frequency by whole cell patch clamp technique relative to control
[8] = Ratio of drug concentration in brain to plasma of coronary artery occlusion-induced ischemia-reperfusion injury rabbit model intravenously administered with compound for 30 mins measured by LC-MS/MS analysis; format: ADME, Oryctolagus cuniculus; conditions: brain and plasma, iv, read-out: BPR
NaV1.5 [9] = target: T1, NaV1.5 (Homo sapiens, UniProt Q14524); test: Inhibition of human NaV1.5 expressed in HEK293 cells assessed as inhibition of peak sodium current measured at frequency 3 Hz at -20 mV resting membrane potential at 3 uM by electrophysiology assay relative to control; format: cell-based; conditions: HEK293 cells expressing human NaV1.5
Oryctolagus cuniculus [10] = test: (§1) Cardioprotective activity in New Zealand rabbit model of LAD coronary artery occlusion-induced ischemia-reperfusion injury assessed as inhibition of ST segment elevation intravenously administered with compound for 30 mins followed by induction of ischemia for 15 mins and subsequent reperfusion for 15 mins by electrocardiographic analysis; format: functional
[11] = Toxicity in rabbit model of left circumflex artery ligation-induced ischemia assessed as increase in VT-VF at 1 mg/kg by electrocardiographic analysis; format: organism-based, Oryctolagus cuniculus; conditions: in vivo
[12] = Toxicity in rabbit model of left circumflex artery ligation-induced ischemia assessed as animal death at 1 mg/kg; format: organism-based, Oryctolagus cuniculus; conditions: in vivo
NaV1.5 [13] = target: T1, NaV1.5; test: Inhibition of human NaV1.5 expressed in HEK293 cells assessed as inhibition of peak sodium current measured at frequency 3 Hz at -20 mV resting membrane potential at 1 uM by electrophysiology assay relative to control; format: cell-based; conditions: HEK293 cells expressing human NaV1.5
[14] = Toxicity in New Zealand rabbit model of LAD coronary artery occlusion-induced ischemia-reperfusion injury assessed as effect on ECG interval at 0.28 to 0.52 uM; parameters: species or system Oryctolagus cuniculus; conditions: in vivo, dose 0.28-0.52 µM
[15] = Toxicity in New Zealand rabbit model of LAD coronary artery occlusion-induced ischemia-reperfusion injury assessed as effect on heart rate at 0.28 to 0.52 uM; parameters: species or system Oryctolagus cuniculus; conditions: in vivo, dose 0.28-0.52 µM
Oryctolagus cuniculus [16] = organism: Oryctolagus cuniculus; test: as §1, with “at 0.52 uM” for “intravenously administered with compound”; format: functional; parameters: scale not given: the % may be the effect or the level left; conditions: time 60 min, 1 h
Oryctolagus cuniculus [17] = organism: Oryctolagus cuniculus; test: as §1, with “at 0.28 uM” for “intravenously administered with compound”; format: functional; parameters: scale not given: the % may be the effect or the level left; conditions: time 60 min, 1 h
[18] = Toxicity in New Zealand rabbit model of LAD coronary artery occlusion-induced ischemia-reperfusion injury assessed as effect on blood pressure at 0.28 to 0.52 uM; parameters: species or system Oryctolagus cuniculus; conditions: in vivo, dose 0.28-0.52 µM
NaV1.5 [19] = target: T1, NaV1.5; test: Inhibition of human NaV1.5 expressed in HEK293 cells assessed as inhibition of peak sodium current measured at frequency 3 Hz at -120 mV resting membrane potential at 0.3 uM by electrophysiology assay relative to control; conditions: HEK293 cells expressing human NaV1.5
Oryctolagus cuniculus [20] = organism: Oryctolagus cuniculus; test: Cardioprotective activity in rabbit assessed as decrease in chemically-induced Torsades des Pointes at 14 uM by electrocardiographic analysis; format: functional; parameters: scale not given: the % may be the effect or the level left
Oryctolagus cuniculus [21] = organism: Oryctolagus cuniculus; test: as §1, with “at 12 uM” for “intravenously administered with compound”; format: functional; conditions: 1 h, time 60 min
[22] = Inhibition of peak sodium current (unknown origin) by manual patch clamp method; parameters: species or system Homo sapiens
[23] = target: Sodium channel protein type 1 subunit alpha (Homo sapiens, UniProt P35498); test: Inhibition of peak NaV1.1 (unknown origin) at 10 uM at 10 Hz frequency by manual patch clamp technique
Method in brief: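 Whole-cell manual patch clamp at room temperature, with series resistance compensated 90%.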

Oryctolagus cuniculus [24] = organism: Oryctolagus cuniculus; test: Cardioprotective activity in New Zealand White rabbit heart assessed as reversal of ATX-II induced late sodium current prolongation in change in duration of monophasic action potential at 90 percent repolarization by electrocardiographic analysis relative to control; format: functional, tissue-based
Homo sapiens [25] = organism: Homo sapiens; test: Inhibition of L-type calcium channel (unknown origin)
Oryctolagus cuniculus [26] = organism: Oryctolagus cuniculus; test: Cardioprotective activity in New Zealand rabbit heart assessed as reversal of ATX-II induced late sodium current increase in QT interval by electrocardiographic analysis; format: functional

T1 sequence (Q14524 whole entry, the tested form may be a part): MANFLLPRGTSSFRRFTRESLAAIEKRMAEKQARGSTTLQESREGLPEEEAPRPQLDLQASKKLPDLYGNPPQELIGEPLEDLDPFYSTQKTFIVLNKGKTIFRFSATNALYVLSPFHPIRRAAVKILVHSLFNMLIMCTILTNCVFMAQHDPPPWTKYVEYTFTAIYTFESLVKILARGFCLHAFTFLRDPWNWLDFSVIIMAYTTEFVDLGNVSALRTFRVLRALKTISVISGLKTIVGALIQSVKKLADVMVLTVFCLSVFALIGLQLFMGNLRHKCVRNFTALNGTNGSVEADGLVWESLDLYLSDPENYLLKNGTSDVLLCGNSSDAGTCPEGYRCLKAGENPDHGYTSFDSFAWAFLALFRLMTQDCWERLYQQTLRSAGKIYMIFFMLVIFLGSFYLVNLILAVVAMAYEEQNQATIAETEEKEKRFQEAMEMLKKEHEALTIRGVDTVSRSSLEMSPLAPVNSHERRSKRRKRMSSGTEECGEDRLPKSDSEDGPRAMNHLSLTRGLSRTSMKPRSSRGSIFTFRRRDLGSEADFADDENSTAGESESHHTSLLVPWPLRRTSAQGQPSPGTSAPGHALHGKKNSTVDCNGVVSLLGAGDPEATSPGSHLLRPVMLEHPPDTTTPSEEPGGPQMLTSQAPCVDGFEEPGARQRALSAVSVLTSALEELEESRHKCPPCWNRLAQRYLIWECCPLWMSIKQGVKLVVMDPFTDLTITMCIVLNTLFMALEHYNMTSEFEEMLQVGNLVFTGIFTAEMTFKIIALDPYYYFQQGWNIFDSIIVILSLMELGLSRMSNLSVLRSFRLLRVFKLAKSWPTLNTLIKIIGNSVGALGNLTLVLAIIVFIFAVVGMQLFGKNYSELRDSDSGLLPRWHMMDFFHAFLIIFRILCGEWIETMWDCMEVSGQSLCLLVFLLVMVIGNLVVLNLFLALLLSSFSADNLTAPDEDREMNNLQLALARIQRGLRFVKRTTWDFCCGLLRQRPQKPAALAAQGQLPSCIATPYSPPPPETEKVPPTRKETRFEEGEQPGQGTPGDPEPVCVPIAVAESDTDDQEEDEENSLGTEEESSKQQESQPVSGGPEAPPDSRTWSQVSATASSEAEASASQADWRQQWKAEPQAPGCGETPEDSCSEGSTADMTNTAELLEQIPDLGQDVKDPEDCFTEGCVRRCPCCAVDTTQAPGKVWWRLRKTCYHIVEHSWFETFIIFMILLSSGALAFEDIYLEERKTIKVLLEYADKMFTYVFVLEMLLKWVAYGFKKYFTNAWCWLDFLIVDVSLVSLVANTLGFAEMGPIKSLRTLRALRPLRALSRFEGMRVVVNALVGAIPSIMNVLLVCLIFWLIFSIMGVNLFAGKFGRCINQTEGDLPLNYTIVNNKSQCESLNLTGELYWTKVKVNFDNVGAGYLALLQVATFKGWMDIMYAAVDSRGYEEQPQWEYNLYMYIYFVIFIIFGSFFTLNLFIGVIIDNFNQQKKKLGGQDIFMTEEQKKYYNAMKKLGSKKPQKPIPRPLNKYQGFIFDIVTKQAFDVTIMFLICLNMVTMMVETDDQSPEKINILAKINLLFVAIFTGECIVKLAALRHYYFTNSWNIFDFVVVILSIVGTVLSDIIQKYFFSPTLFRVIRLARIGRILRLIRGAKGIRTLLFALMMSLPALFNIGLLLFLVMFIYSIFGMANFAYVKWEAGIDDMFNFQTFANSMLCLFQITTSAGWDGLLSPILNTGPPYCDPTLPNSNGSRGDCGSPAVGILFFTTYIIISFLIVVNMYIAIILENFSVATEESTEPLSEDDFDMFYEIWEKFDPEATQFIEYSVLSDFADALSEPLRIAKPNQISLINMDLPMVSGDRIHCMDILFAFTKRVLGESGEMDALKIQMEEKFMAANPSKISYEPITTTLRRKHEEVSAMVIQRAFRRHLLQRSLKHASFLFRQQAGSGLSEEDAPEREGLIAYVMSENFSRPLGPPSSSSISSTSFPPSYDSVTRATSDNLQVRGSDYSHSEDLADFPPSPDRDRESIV

SMILES: O=C1c2cc(-c3ccc(Cl)cc3)ccc2OCCN1Cc1ncccn1
half-life [1]: 3.23 h
inhibition at 3 µM (NaV1.5 [9]): 17%
inhibition at 10 µM (NaV1.1): 31%
IC50 [3]: 1.62 µM
Activity (Oryctolagus cuniculus [4]): 68%
half-life [5]: 1.6 h
half-life [6]: 1.05 h

SMILES: O=C1c2cc(-c3ccc(OC(F)(F)F)cc3)ccc2CCN1Cc1ncccn1
half-life [1]: 6.58 h
solubility [2]: 60 µM (≈ 24 µg/mL)
inhibition at 10 µM (NaV1.1): 23%
IC50 [3]: 2.31 µM
Activity (Oryctolagus cuniculus [4]): 6%
half-life [5]: 2.5 h
half-life [6]: 2.62 h

SMILES: O=c1c2cc(-c3ccc(C(F)(F)F)cc3)ccc2nnn1Cc1nnc(C2CC2)o1
EC50 (Oryctolagus cuniculus [10]): 0.97 µM
Kp at 0.5 h [8]: 0.86
inhibition (Homo sapiens [7]): 51%

SMILES: O=C1c2cc(-c3ccccc3OC(F)(F)F)ccc2OCCN1Cc1ncccn1
inhibition (Homo sapiens [7]): 26%

SMILES: O=C1c2cc(-c3ccc(OC(F)(F)F)cc3)ccc2OCCN1CCc1ncccn1
half-life [1]: 0.467 h
inhibition at 3 µM (NaV1.5 [9]): 13%
inhibition at 10 µM (NaV1.1): 67%
IC50 [3]: 1 µM
half-life [5]: 0.467 h
half-life [6]: 1.55 h

SMILES: O=C(NCC1CCCCN1)c1cc(OCC(F)(F)F)ccc1OCC(F)(F)F (stereo unspecified) [FLECAINIDE]
Activity [11]: Toxic
Activity [12]: Toxic

SMILES: O=C1c2cc(-c3ccc(Cl)c(F)c3)ccc2OCCN1Cc1ncccn1
inhibition at 1 µM (NaV1.5 [13]): 8%
half-life [1]: 5.5 h
inhibition at 10 µM (NaV1.1): 23%
IC50 [3]: 1.61 µM
Activity (Oryctolagus cuniculus [4]): 58%
half-life [5]: 1.63 h
half-life [6]: 1.92 h

SMILES: COc1ccnc(CN2CCOc3ccc(-c4ccc(OC(F)(F)F)cc4)cc3C2=O)n1
inhibition at 1 µM (NaV1.5 [13]): 27%
half-life [1]: 6.58 h
inhibition at 10 µM (NaV1.1): 60%
IC50 [3]: 0.97 µM
half-life [5]: 4.52 h
half-life [6]: 1.45 h

SMILES: O=C1c2cc(-c3ccc(OC(F)(F)F)cc3F)ccc2OCCN1Cc1ncccn1
half-life [1]: 4.02 h
inhibition at 3 µM (NaV1.5 [9]): 37%
inhibition at 10 µM (NaV1.1): 35%
IC50 [3]: 1.28 µM
Activity (Oryctolagus cuniculus [4]): 39%
half-life [5]: 5.13 h
half-life [6]: 2.6 h

SMILES: Nc1ccnc(CN2CCOc3ccc(-c4ccc(OC(F)(F)F)cc4)cc3C2=O)n1
inhibition at 3 µM (NaV1.5 [9]): 37%
inhibition at 10 µM (NaV1.1): 52%
IC50 [3]: 2.48 µM

SMILES: O=C1c2cc(-c3ccc(OC(F)(F)F)cc3)ccc2OCCN1Cc1ncccc1F
half-life [1]: 2.48 h
inhibition at 10 µM (NaV1.1): 82%
IC50 [3]: 0.16 µM
inhibition at 0.3 µM (NaV1.5 [19]): 23%
half-life [5]: 1.48 h
half-life [6]: 3.23 h

SMILES: COc1ccccc1OCC(O)CN1CCN(CC(=O)Nc2c(C)cccc2C)CC1 (stereo unspecified) [RANOLAZINE]
Activity (Oryctolagus cuniculus [20]): 60%
inhibition in vivo at 12 µM (Oryctolagus cuniculus [21]): 60%
EC50 (Oryctolagus cuniculus [10]): 8 µM
IC50 [22]: 428 µM
inhibition (INH) [23]: Not Active
IC50 (Oryctolagus cuniculus [24]): 16 µM
inhibition (Homo sapiens [25]): inactive
Activity (Oryctolagus cuniculus [26]): Active

SMILES: CC(=O)Nc1ccnc(CN2CCOc3ccc(-c4ccc(OC(F)(F)F)cc4)cc3C2=O)n1
inhibition (Homo sapiens [7]): 6%

SMILES: O=C1c2cc(-c3cccc(OC(F)(F)F)c3)ccc2OCCN1Cc1ncccn1
half-life [1]: 4.95 h
inhibition at 3 µM (NaV1.5 [9]): 3%
inhibition at 10 µM (NaV1.1): 18%
IC50 [3]: 2.03 µM
Activity (Oryctolagus cuniculus [4]): 29%
half-life [5]: 4.9 h
half-life [6]: 0.717 h

SMILES: O=C1c2cc(-c3ccc(C(F)F)cc3)ccc2OCCN1Cc1ncccn1
inhibition (Homo sapiens [7]): 17%

Second part, led by results:

half-life [1]: 5.07 h
solubility [2]: 28 µM (≈ 10.7 µg/mL)
inhibition at 10 µM (NaV1.1): 15%
IC50 [3]: 2.07 µM
half-life [5]: 5.9 h
half-life [6]: 5.33 h
SMILES: O=C1c2cc(-c3ccc(C(F)(F)F)cc3)ccc2CCN1Cc1ncccn1
Activity (Oryctolagus cuniculus [4]): 25%

half-life [1]: 2.5 h
solubility [2]: < 1 µM
inhibition at 10 µM (NaV1.1): 67%
IC50 [3]: 0.5 µM
half-life [5]: 1.15 h
half-life [6]: 2.78 h
SMILES: O=C1c2cc(-c3ccc(OC(F)(F)F)cc3)ccc2OCCN1Cc1ccccn1

inhibition (Homo sapiens [7]): 3%
SMILES: CS(=O)(=O)c1ccc(-c2ccc3c(c2)C(=O)N(Cc2ncccn2)CCO3)cc1

inhibition (Homo sapiens [7]): 39%
SMILES: Cc1noc(Cn2ncc3ccc(-c4ccc(OC(F)(F)F)cc4)cc3c2=O)n1
Kp at 0.5 h [8]: 4.4

inhibition (Homo sapiens [7]): 13%
SMILES: O=C1c2cc(-c3ccc(OC(F)F)cc3)ccc2OCCN1Cc1ncccn1

inhibition (Homo sapiens [7]): 13%
SMILES: COc1ccc(-c2ccc3c(c2)C(=O)N(Cc2ncccn2)CCO3)cc1

inhibition (Homo sapiens [7]): 48%
SMILES: Cc1noc(Cn2cnc3ccc(-c4ccc(OC(F)(F)F)cc4)cc3c2=O)n1
Kp at 0.5 h [8]: 15

inhibition (Homo sapiens [7]): 18%
SMILES: O=C1c2cc(-c3ccccc3)ccc2OCCN1Cc1ncccn1

inhibition (Homo sapiens [7]): 4%
SMILES: CC(=O)Nc1cc(OC(F)(F)F)ccc1-c1ccc2c(c1)C(=O)N(Cc1ncccn1)CCO2

half-life [1]: 5.8 h
solubility [2]: 87 µM (≈ 34.7 µg/mL)
inhibition at 10 µM (NaV1.1): 60%
IC50 [3]: 1.08 µM
half-life [5]: 3.52 h
half-life [6]: 6.18 h
SMILES: O=C1c2cc(-c3ccc(C(F)(F)F)cc3)ccc2OCCN1Cc1ncccn1
Activity [14]: Non-Toxic
EC50 (Oryctolagus cuniculus [10]): 0.3 µM
Activity (Oryctolagus cuniculus [10]; time 60.0 min): Dose-dependent effect
inhibition at 3 µM (NaV1.5 [9]): 27%
Activity [15]: Non-Toxic
Activity (Oryctolagus cuniculus [16]): 88%
Activity (Oryctolagus cuniculus [4]): 62%
Activity (Oryctolagus cuniculus [17]): 38%
Activity [18]: Non-Toxic

half-life [1]: 6.55 h
inhibition at 10 µM (NaV1.1): 33%
IC50 [3]: 0.77 µM
half-life [5]: 5.63 h
SMILES: O=C1c2cc(-c3ccc(OC(F)(F)F)c(Cl)c3)ccc2OCCN1Cc1ncccn1
inhibition at 3 µM (NaV1.5 [9]): 15%
Activity (Oryctolagus cuniculus [4]): 23%

IC50 [3]: 3.03 µM
SMILES: O=C1c2cc(-c3cccc(C(F)(F)F)c3)ccc2OCCN1Cc1ncccn1
